According to PMC11005929 (Diabetes, Metabolic Syndrome and Obesity, 2024):

Key:
[1] = tested on: non-diabetic participants; conditions: 2-year treatment, SCALE trials; cited from earlier work
db/db mice = test: Glucose-lowering effect of repeated administration in db/db mice; type: in vivo, mouse
DIO mice = test: Repeated administration in diet-induced obesity; type: in vivo, mouse; conditions: s.c. once daily (DR10627 3, 10, 30 nmol/kg; liraglutide 80 nmol/kg)
Procedure, shortened: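 Male C57BL/6 mice, 7 weeks old, kept 11 weeks on a 60% kcal fat diet; those at 42.2–48.7 g were randomised (n=10/group). Standard-diet mice served as normal controls. Dosed s.c. once daily at 5 mL/kg for 57 days. Body weight and food intake were recorded after dosing, and weight change and cumulative intake were calculated. Mean ± SD.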

[2] = Phase 3 trial; cited from earlier work

Compound	weight loss [1]	blood glucose level before administration on D28 (db/db mice; 50 nmol/kg s.c. once daily, n=10, mean ± SD, vehicle 33.6 ± 6.4)	blood glucose levels after treatment on D1 (db/db mice; first s.c. dose (DR10627 2, 6, 18 nmol/kg; liraglutide 50 nmol/kg))	body weight from D5 to D57 compared to the vehicle (DIO mice)	rate of antitaspoglutide antibodies detection [2]
CCCCCCCCCCCCCCCC(=O)N[C@@H](CCC(=O)NCCCC[C@H](NC(=O)[C@H](C)NC(=O)[C@H](C)NC(=O)[C@H](CCC(N)=O)NC(=O)CNC(=O)[C@H](CCC(=O)O)NC(=O)[C@H](CC(C)C)NC(=O)[C@H](Cc1ccc(O)cc1)NC(=O)[C@H](CO)NC(=O)[C@H](CO)NC(=O)[C@@H](NC(=O)[C@H](CC(=O)O)NC(=O)[C@H](CO)NC(=O)[C@@H](NC(=O)[C@H](Cc1ccccc1)NC(=O)[C@@H](NC(=O)CNC(=O)[C@H](CCC(=O)O)NC(=O)[C@H](C)NC(=O)[C@@H](N)Cc1c[nH]cn1)[C@@H](C)O)[C@@H](C)O)C(C)C)C(=O)N[C@@H](CCC(=O)O)C(=O)N[C@@H](Cc1ccccc1)C(=O)N[C@H](C(=O)N[C@@H](C)C(=O)N[C@@H](Cc1c[nH]c2ccccc12)C(=O)N[C@@H](CC(C)C)C(=O)N[C@H](C(=O)N[C@@H](CCCNC(=N)N)C(=O)NCC(=O)N[C@@H](CCCNC(=N)N)C(=O)NCC(=O)O)C(C)C)[C@@H](C)CC)C(=O)O [liraglutide]	5–10%	27.0 ± 3.9 mM	decreased significantly	significantly reduced	–
taspoglutide	–	–	–	–	49%
